The record followed here is ChEMBL document CHEMBL1772975, “Novel potent and selective σ ligands: evaluation of their agonist and antagonist properties” (J Med Chem, 2011).

Molecules are shown by their SMILES. Active and inactive are the calls of the source. The calls are words filed in the database; no cut-off is given here.

The target of assay [1] is Sigma non-opioid intracellular receptor 1 (Cavia porcellus) (UniProt Q60492). Nature of the assay: Displacement of [3H]-(+)-pentazocine from sigma 1 receptor in guinea pig brain membranes after 150 mins in presence of 1 mM to 250 uM of phenytoin. In kind it is cell membranes. The settings on record: Membrane. Put shortly: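 Guinea pig brain [3H](+)-pentazocine competition binding run without phenytoin and with 250 μM or 1 mM phenytoin. Ki ratios (control/with phenytoin) computed. Hill analysis of competition curves. Cocaine served as the putative σ1 agonist control.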
Sigma non-opioid intracellular receptor 1 (Cavia porcellus), sequence (Q60492 whole entry): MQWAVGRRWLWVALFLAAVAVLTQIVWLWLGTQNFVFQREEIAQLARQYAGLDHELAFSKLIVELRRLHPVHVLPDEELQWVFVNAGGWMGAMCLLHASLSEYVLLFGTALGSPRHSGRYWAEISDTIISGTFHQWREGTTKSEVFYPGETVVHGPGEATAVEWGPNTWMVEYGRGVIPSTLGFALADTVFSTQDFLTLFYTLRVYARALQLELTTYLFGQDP
On the technique in general: Loss of bound radioactivity is the signal in a displacement assay; it reports binding, not function.

The nature of assay [2]: Displacement of [3H]DTG from sigma 2 receptor in guinea pig brain membranes after 120 mins. Type of assay: cell membranes, Cavia porcellus, Membrane.
Assay [3] has as its target Sigma non-opioid intracellular receptor 1 (Cavia porcellus, UniProt Q60492). The assay can be described thus: Displacement of [3H]-(+)-pentazocine from sigma 1 receptor in guinea pig brain membranes after 150 mins. Type of assay: cell membranes, Membrane.
The species named for assay [4] is Cavia porcellus. The assay can be described thus: Selectivity ratio of Ki for sigma 1 receptor in guinea pig brain membranes to Ki for sigma 2 receptor in guinea pig brain membranes. Type of assay: cell membranes.
A short description of assay [5]: Binding affinity to dopamine D4.2 receptor.
Assay [6] concerns the target D(2) dopamine receptor (Rattus norvegicus) (UniProt P61169). Nature of the assay: Binding affinity to dopamine D2 receptor in rat striatum. In kind it is tissue-based.
Assay [7] addresses Adrenergic receptor alpha-1 (Rattus norvegicus) (UniProt P15823+P23944+P43140). Nature of the assay: Binding affinity to adrenergic alpha1 receptor in rat cortex.
Assay [8] addresses D(3) dopamine receptor (Rattus norvegicus) (UniProt P19020). Nature of the assay: Binding affinity to dopamine D3 receptor in rat olfactory tubercle. In kind it is tissue-based.
The subject of assay [9] is LNCaP. The assay can be described thus: Antiproliferative activity against human LNCAP cells at 100 uM after 48 hrs. Type of assay: functional, cell-based. The procedure, abridged: (§1)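 LNCaP (hormone-sensitive) and PC3 (hormone-refractory) prostate tumour cells exposed to 100 μM compound for 48 h; antiproliferative effect measured. Haloperidol and haloperidol metabolite II run as references.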

For assay [10], the target named is Mu-type opioid receptor (Rattus norvegicus) (UniProt P33535). Nature of the assay: Displacement of [3H]naloxone from mu opioid receptor in rat brain membranes. In kind it is cell membranes.
Mu-type opioid receptor (Rattus norvegicus), sequence (P33535 whole entry): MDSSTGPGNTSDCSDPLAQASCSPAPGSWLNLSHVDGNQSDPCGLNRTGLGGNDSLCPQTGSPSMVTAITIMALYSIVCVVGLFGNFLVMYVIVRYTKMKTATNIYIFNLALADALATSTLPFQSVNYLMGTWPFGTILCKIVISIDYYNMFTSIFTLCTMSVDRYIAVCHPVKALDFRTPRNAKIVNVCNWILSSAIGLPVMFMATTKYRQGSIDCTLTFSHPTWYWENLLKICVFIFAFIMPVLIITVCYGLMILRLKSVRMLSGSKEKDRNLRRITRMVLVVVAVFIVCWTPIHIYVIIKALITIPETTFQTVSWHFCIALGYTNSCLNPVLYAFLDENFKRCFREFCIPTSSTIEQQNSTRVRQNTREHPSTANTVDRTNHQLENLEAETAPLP
Assay [11] concerns PC-3. The assay can be described thus: Antiproliferative activity against human PC3 cells at 100 uM after 48 hrs. Type of assay: functional, cell-based. Put shortly:
as §1

The nature of assay [12]: Agonist activity at sigma 2 receptor in guinea pig longitudinal muscle/myenteric plexus assessed as inhibition of electrically-induced contraction. As to conditions: Cavia porcellus. Type of assay: functional. The procedure, abridged: (§2)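 Guinea pig ileum preparation with sigma-1 receptors desensitized. Electrically evoked contractions recorded in an isolated organ bath; a dose-response curve was built from the inhibition of the evoked contractions.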

Assay [13] deals with D(1A) dopamine receptor (Rattus norvegicus) (UniProt P18901). Nature of the assay: Binding affinity to dopamine D1 receptor in rat striatum. Type of assay: tissue-based.
D(1A) dopamine receptor (Rattus norvegicus), sequence (P18901 whole entry): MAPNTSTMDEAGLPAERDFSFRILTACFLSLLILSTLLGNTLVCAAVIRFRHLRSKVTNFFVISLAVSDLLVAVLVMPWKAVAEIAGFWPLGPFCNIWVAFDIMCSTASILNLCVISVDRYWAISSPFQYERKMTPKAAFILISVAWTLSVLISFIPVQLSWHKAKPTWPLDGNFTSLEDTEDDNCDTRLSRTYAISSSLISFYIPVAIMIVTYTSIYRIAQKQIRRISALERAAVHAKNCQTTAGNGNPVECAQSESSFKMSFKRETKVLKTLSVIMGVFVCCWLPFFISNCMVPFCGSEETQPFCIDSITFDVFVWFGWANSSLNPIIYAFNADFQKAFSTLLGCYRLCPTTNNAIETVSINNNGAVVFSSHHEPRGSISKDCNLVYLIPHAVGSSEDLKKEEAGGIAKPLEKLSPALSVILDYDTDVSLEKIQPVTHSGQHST
Assay [14] deals with 5-hydroxytryptamine receptor 2A (Rattus norvegicus) (UniProt P14842). The assay can be described thus: Binding affinity to 5-HT2A receptor in rat cortex. Type of assay: tissue-based.
5-hydroxytryptamine receptor 2A (Rattus norvegicus), sequence (P14842 whole entry): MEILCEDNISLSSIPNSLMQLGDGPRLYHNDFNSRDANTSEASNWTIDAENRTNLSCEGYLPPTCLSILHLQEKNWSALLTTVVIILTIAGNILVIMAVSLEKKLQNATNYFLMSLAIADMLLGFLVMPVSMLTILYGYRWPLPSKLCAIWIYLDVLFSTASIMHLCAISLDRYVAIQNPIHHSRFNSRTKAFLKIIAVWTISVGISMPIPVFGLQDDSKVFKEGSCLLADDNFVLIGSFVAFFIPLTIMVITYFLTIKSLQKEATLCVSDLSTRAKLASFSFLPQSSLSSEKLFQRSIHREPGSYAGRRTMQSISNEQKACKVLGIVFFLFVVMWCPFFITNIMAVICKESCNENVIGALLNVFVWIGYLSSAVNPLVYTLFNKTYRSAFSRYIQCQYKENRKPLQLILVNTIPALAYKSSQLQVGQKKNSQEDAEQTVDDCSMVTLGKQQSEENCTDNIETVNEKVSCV
Assay [15] can be described thus: Partial agonist activity at sigma 2 receptor in guinea pig longitudinal muscle/myenteric plexus assessed as inhibition of electrically-induced contraction. In kind it is functional, Cavia porcellus. The procedure, abridged:
as §2

The subject of assay [16] is Rattus norvegicus. Nature of the assay: Potentiation of (-)-U50488H-induced antinociceptive activity in Sprague-Dawley rat assessed as mean AUC of thermal-stimulus induced tail flick latency for 60 mins at 1 mg/kg, sc treated 45 mins before (-)-U50488H challenge. Type of assay: functional. As to conditions: route subcutaneous. The procedure, abridged: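 Rats were pretreated sc with test compound at 1 mg/kg 45 min before the κ agonist (−)-U50,488H at 5 mg/kg sc. Thermal-stimulus tail flick latency was taken as percent change from basal over 60 min and summarised as MAUC after the last injection. Groups were compared with saline- and U50,488H-only groups, n = 8–10, mean ± SD, p < 0.05.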
(Hot-plate and tail-flick tests time the reaction to a heat stimulus.)

Assay [17] has as its system Rattus norvegicus. Nature of the assay: Antinociceptive activity in Sprague-Dawley rat assessed as mean AUC of thermal-stimulus induced tail flick latency for 60 mins at 1 mg/kg, sc. Type of assay: functional, organism-based. Also on record: dose 1 mg/kg. The procedure, abridged: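 Rats given test compound 1 mg/kg sc alone. Tail flick latency to thermal stimulation, expressed as percent change from basal, tracked over a 60 min window. Summarised as mean area under the curve (MAUC) after the last injection. Compared against saline-treated rats, n = 8–10 per group, mean ± SD, significance at p < 0.05.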

Sigma non-opioid intracellular receptor 1, sequence (Q60492 whole entry): as the sequence (Q60492 whole entry) above
D(2) dopamine receptor (Rattus norvegicus), sequence (P61169 whole entry): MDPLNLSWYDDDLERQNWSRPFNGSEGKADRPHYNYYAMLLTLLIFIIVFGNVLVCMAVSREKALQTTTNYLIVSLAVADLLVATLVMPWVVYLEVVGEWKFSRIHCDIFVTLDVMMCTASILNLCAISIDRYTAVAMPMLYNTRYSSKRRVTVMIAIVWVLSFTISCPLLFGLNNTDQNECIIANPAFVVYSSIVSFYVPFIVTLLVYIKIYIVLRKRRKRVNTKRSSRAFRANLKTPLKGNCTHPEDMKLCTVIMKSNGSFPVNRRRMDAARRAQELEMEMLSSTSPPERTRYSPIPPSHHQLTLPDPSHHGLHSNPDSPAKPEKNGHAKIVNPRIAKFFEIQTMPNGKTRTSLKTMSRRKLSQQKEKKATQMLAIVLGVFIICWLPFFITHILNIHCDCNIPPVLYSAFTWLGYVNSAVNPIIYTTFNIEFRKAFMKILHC
D(3) dopamine receptor (Rattus norvegicus), sequence (P19020 whole entry): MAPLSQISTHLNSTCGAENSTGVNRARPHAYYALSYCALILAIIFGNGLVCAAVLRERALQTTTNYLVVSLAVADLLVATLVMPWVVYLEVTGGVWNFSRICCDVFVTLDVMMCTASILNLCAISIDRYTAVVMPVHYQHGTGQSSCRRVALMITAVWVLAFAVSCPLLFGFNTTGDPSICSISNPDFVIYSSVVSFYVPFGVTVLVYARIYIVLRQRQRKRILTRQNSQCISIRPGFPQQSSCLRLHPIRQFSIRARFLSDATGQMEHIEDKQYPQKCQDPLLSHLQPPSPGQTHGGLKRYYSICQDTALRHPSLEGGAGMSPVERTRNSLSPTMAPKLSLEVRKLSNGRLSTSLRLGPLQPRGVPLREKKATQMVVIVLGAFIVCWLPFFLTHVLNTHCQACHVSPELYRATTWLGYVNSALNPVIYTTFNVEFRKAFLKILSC

In the case of `COC(=O)[C@H]1[C@@H](OC(=O)c2ccccc2)C[C@@H]2CC[C@H]1N2C`, the inhibition result in assay [1] is “inactive”.
As usually defined, the Ki is a dissociation constant, usually derived from enzyme kinetics or from competition with a known ligand. As for `COC(=O)[C@@]1(c2ccccc2)C[C@H]1CN1CCC(O)(c2ccc(Cl)cc2)CC1`, the Ki was determined as 0.0234 µM in assay [2] and 0.00561 µM in assay [3].
With `COC(=O)[C@]1(c2ccccc2)C[C@@H]1CN1CCC(O)(c2ccc(Cl)cc2)CC1`, in assay [1], the inhibition entry was “Active”. In addition, the Ki is 0.0219 µM in [2] and 0.00395 µM in assay [3].
With `COC(=O)[C@]1(c2ccccc2)C[C@@H]1CN1CCC(O)(c2ccccc2)CC1`, the Ratio Ki in assay [4] was 5.6. Also, the figures for the inhibition constant (Ki) in [2] and in [3] were 0.0282 µM and 0.00502 µM, respectively.
As a reminder, the EC50 is the concentration that produces a half-maximal response. Regarding `COC(=O)[C@@]1(c2ccccc2)C[C@H]1CN1[C@@H]2CC[C@H]1C[C@@](O)(c1ccc(Cl)cc1)C2`, the result in assay [5], in assay [6], in assay [7], in assay [8], in [9] and in assay [10] was Active. Also, the result in assay [11], in [13] and in assay [14] was Active. In assay [4], the Ratio Ki was 0.05. The figures for the Ki in [2] and in [3] were 0.0252 µM and 0.52 µM, respectively. Moreover, the concentration for a half-maximal effect (EC50) in assay [12] is 2.3 µM. In [15], the Alpha max is 0.4.
Turning to `COC(=O)[C@@]1(c2ccccc2)C[C@H]1CN1C2C=C(c3ccc(Cl)cc3)CC1CC2` (mixture of isomers), in assay [4], the Ratio Ki came to 2.8. For the same compound, the inhibition constant (Ki) in assay [2] amounted to 0.565 µM; in assay [3], 0.198 µM.
Taken in the same sequence, the figures for `COC(=O)[C@]1(c2ccccc2)C[C@@H]1CN1[C@@H]2CC[C@H]1C[C@@](O)(c1ccc(Cl)cc1)C2` were 1.3, 0.0583 µM and 0.044 µM.
With `O=C(CCCc1ccccc1)OC(CCCN1CCC(O)(c2ccc(Cl)cc2)CC1)c1ccc(F)cc1` (racemic), in [4], the Ratio Ki is 0.18. Further, the Ki in assay [2] turned out to be 0.00098 µM; in assay [3], 0.0054 µM.
In the case of `COC(=O)[C@@]1(c2ccccc2)C[C@H]1CN1CCC(O)(c2ccccc2)CC1`, the outcome in [5], in assay [6], in assay [7], in assay [8], in [10] and in assay [13] was Active. The result in assay [14] was Active. Also, the Activity in assay [16] amounted to 118.2%. Also, the Ratio Ki in assay [4] came out at 81.4. Also, the inhibition result in assay [1] was “Active”. Also, the inhibition constant (Ki) in [2] came out at 0.571 µM; in assay [3] it was 0.00701 µM. The result in assay [17] was inactive.
In assay [2], `Cc1ccccc1NC(=N)Nc1ccccc1C` [DITOLYLGUANIDINE] returned an inhibitory constant (Ki) of 0.023 µM.
As to `COC(=O)[C@]1(c2ccccc2)C[C@@H]1CN1C2C=C(c3ccc(Cl)cc3)CC1CC2` (mixture of isomers), the Ratio Ki in assay [4] was found to be 2.4. Also, the Ki in assay [2] is 0.943 µM; in assay [3], 0.397 µM.
The compound `O=C(CCCN1CCC(O)(c2ccc(Cl)cc2)CC1)c1ccc(F)cc1` [HALOPERIDOL] yielded a Ki in [2] of 0.016 µM.
